# Measurements as given in PMC6430907 (Journal of Veterinary Internal Medicine, 2019).
# System: dogs with compensated CHF caused by MMVD
# Assay: Urine output
# Format: in vivo, dog
# How it was run: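 Crossover design in 7 male dogs with ACVIM stage C CHF from MMVD, treated in fixed order with a 2-week washout. Baseline UOP was measured at the end of a 1-h control period. […] UOP was log-transformed and analysed by linear mixed modelling (REML, least square differences).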
smiles,measurement,setting,value
"NS(=O)(=O)c1cc(C(=O)O)c(NCc2ccco2)cc1Cl [FRUS, furosemide]",increase in median UOP compared to baseline at maximal effect,"1 hour after treatment, median of 7 dogs",1246%
same,change in urine output (UOP) from baseline,"BNP 5 μg/kg SC, FRUS 2 mg/kg SC, or both, 1, 2, 3 hours, 7 dogs",increased significantly
same,time after treatment of maximal effect on UOP,furosemide 2 mg/kg SC with or without BNP 5 μg/kg SC,1 h
